# Measurements reported in ChEMBL document CHEMBL1143237, “Sulfonamide-1,2,4-triazole derivatives as antifungal and antibacterial agents: synthesis, biological evaluation, lipophilicity, and conformational studies” (Bioorg Med Chem, 2008).
# Assays:
# Aspergillus ochraceus = assay: Antifungal activity against Aspergillus ochraceus ATCC 12066 after 72 hrs by microdilution test; format: functional; settings: ATCC 12066, 72 h
# Summary of the method: (§1)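 Modified microdilution in malt broth. Spores were washed from malt agar with sterile 0.85% saline containing 0.1% Tween 80 and adjusted to about 1.0 × 10⁵ per well. Compounds were dissolved in DMSO and tested at […] µg/ml. Incubation 72 h at 28 °C. MIC is the lowest concentration with no visible growth under a binocular microscope. MFC by 2 µl subculture and a further 72 h at 28 °C.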
# Talaromyces funiculosus = assay: Antifungal activity against Penicillium funiculosum ATCC 36839 after 72 hrs by microdilution test; format: functional; settings: ATCC 36839, 72 h; summary of the method: as §1
# Aspergillus niger = assay: Antifungal activity against Aspergillus niger ATCC 6275 after 72 hrs by microdilution test; format: functional; settings: ATCC 6275, 72 h; summary of the method: as §1
# Aspergillus flavus = assay: Antifungal activity against Aspergillus flavus ATCC 9643 after 72 hrs by microdilution test; format: functional; settings: ATCC 9643, 72 h; summary of the method: as §1
# Trichoderma viride = assay: Antifungal activity against Trichoderma viride IAM 5061 after 72 hrs by microdilution test; format: functional; summary of the method: as §1
# Aspergillus versicolor = assay: Antifungal activity against Aspergillus versicolor ATCC 11730 after 72 hrs by microdilution test; format: functional; settings: ATCC 11730, 72 h; summary of the method: as §1
# Salmonella enteritidis = assay: Antibacterial activity against Salmonella enteritidis ATCC 13076 after 24 hrs by microdilution test; format: functional, Salmonella enterica subsp. enterica serovar Enteritidis; settings: Salmonella enterica, ATCC 13076, 24 h
# Summary of the method: (§2)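 Broth microdilution in LB medium in 96-well plates. Inoculum 1.0 × 10⁴ CFU per well, from a suspension set to 1.0 × 10⁵ CFU/ml in sterile saline. Compounds at […] µg/ml. Incubation 24 h at 28 °C. MIC is the lowest concentration with no visible growth under a binocular microscope. MBC by subculturing 2 µl into fresh broth for a further 72 h. OD540 read against blank. DMSO negative control.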
# Salmonella typhimurium = assay: Antibacterial activity against Salmonella Typhimurium ATCC 13311 after 24 hrs by microdilution test; format: functional, Salmonella enterica subsp. enterica serovar Typhimurium; settings: Salmonella enterica, ATCC 13311, 24 h; summary of the method: as §2
# [1] = tested on: Staphylococcus epidermidis; assay: Antibacterial activity against Staphylococcus epidermidis ATCC 12228 after 24 hrs by microdilution test; format: functional; settings: ATCC 12228, 24 h; summary of the method: as §2
# Micrococcus luteus = assay: Antibacterial activity against Micrococcus flavus ATCC 10240 after 24 hrs by microdilution test; format: functional; settings: ATCC 10240, 24 h; summary of the method: as §2
# Enterobacter cloacae = assay: Antibacterial activity against Enterobacter cloacae after 24 hrs by microdilution test; format: functional; summary of the method: as §2
# Escherichia coli = assay: Antibacterial activity against Escherichia coli ATCC 35210 after 24 hrs by microdilution test; format: functional; settings: ATCC 35210, 24 h; summary of the method: as §2
# Bacillus cereus = assay: Antibacterial activity against Bacillus cereus ATCC 10907 after 24 hrs by microdilution test; settings: ATCC 10907, 24 h
# [2] = Partition coefficient, log P of the compound; format: physicochemical; settings: octanol/water
# Summary of the method: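 Calculated, not measured: AlogP, IAlogP, ClogP, Cosmo logP, mlogP, Kowwin and XlogP were computed and averaged.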
Compound,MIC (Aspergillus ochraceus) [µg/mL],MIC (Talaromyces funiculosus) [µg/mL],MIC (Aspergillus niger) [µg/mL],MIC (Aspergillus flavus) [µg/mL],MIC (Trichoderma viride) [µg/mL],MIC (Aspergillus versicolor) [µg/mL],MIC (Salmonella enteritidis) [µg/mL],MIC (Salmonella typhimurium) [µg/mL],MIC [1] [µg/mL],MIC (Micrococcus luteus) [µg/mL],MFC (Aspergillus ochraceus) [µg/mL],MFC (Talaromyces funiculosus) [µg/mL],MFC (Aspergillus niger) [µg/mL],MFC (Aspergillus flavus) [µg/mL],MFC (Trichoderma viride) [µg/mL],MFC (Aspergillus versicolor) [µg/mL],MBC (Salmonella enteritidis) [µg/mL],MBC (Salmonella typhimurium) [µg/mL],MBC [1] [µg/mL],MBC (Micrococcus luteus) [µg/mL],further results
c1ccc(-c2ccc(C(c3ccccc3)n3ccnc3)cc2)cc1 (configuration not stated) [BIFONAZOLE],150,200,200,150,200,150,–,–,–,–,200,250,250,200,250,200,–,–,–,–,–
COc1cc(Cc2n[nH]c(=S)n2-c2ccccc2)c(S(=O)(=O)N(C)C)cc1OC,100,100,100,50,50,100,150,100,150,150,150,100,150,100,100,150,150,150,150,150,MBC (Enterobacter cloacae): 100 µg/mL; MIC (Enterobacter cloacae): 100 µg/mL; MBC (Escherichia coli): 150 µg/mL; MIC (Escherichia coli): 100 µg/mL; MBC (Bacillus cereus): 150 µg/mL; MIC (Bacillus cereus): 150 µg/mL; logP [2]: 1.72
COc1cc(Cc2n[nH]c(=S)n2-c2ccc(Cl)cc2)c(S(=O)(=O)N2CCOCC2)cc1OC,100,100,150,100,100,100,150,100,150,150,150,150,150,150,150,150,150,150,150,150,MBC (Enterobacter cloacae): 100 µg/mL; MIC (Enterobacter cloacae): 100 µg/mL; MBC (Escherichia coli): 150 µg/mL; MIC (Escherichia coli): 100 µg/mL; MBC (Bacillus cereus): 150 µg/mL; MIC (Bacillus cereus): 150 µg/mL; logP [2]: 2.25

# Further lines, with some results ahead:
MIC (Aspergillus ochraceus) [µg/mL],MIC (Talaromyces funiculosus) [µg/mL],MIC (Aspergillus niger) [µg/mL],MIC (Aspergillus flavus) [µg/mL],MIC (Trichoderma viride) [µg/mL],MIC (Aspergillus versicolor) [µg/mL],MIC (Salmonella enteritidis) [µg/mL],MIC (Salmonella typhimurium) [µg/mL],MIC [1] [µg/mL],MIC (Micrococcus luteus) [µg/mL],Compound,MFC (Aspergillus ochraceus) [µg/mL],MFC (Talaromyces funiculosus) [µg/mL],MFC (Aspergillus niger) [µg/mL],MFC (Aspergillus flavus) [µg/mL],MFC (Trichoderma viride) [µg/mL],MFC (Aspergillus versicolor) [µg/mL],MBC (Salmonella enteritidis) [µg/mL],MBC (Salmonella typhimurium) [µg/mL],MBC [1] [µg/mL],MBC (Micrococcus luteus) [µg/mL],further results
100,100,150,100,150,100,150,150,150,150,COc1cc(Cc2n[nH]c(=S)n2-c2ccccc2)c(S(=O)(=O)N2CCCC2)cc1OC,150,150,150,150,150,150,150,150,150,150,MBC (Enterobacter cloacae): 100 µg/mL; MIC (Enterobacter cloacae): 100 µg/mL; MBC (Escherichia coli): 150 µg/mL; MIC (Escherichia coli): 150 µg/mL; MBC (Bacillus cereus): 150 µg/mL; MIC (Bacillus cereus): 150 µg/mL; logP [2]: 2.13
100,100,100,100,100,100,150,100,150,150,COc1cc(Cc2n[nH]c(=S)n2-c2ccc(Cl)cc2)c(S(=O)(=O)N2CCCCC2)cc1OC,150,150,150,150,150,150,150,150,150,150,MBC (Enterobacter cloacae): 100 µg/mL; MIC (Enterobacter cloacae): 100 µg/mL; MBC (Escherichia coli): 150 µg/mL; MIC (Escherichia coli): 100 µg/mL; MBC (Bacillus cereus): 150 µg/mL; MIC (Bacillus cereus): 150 µg/mL; logP [2]: 3.31
100,100,100,100,100,100,150,100,150,150,COc1cc(Cc2n[nH]c(=S)n2-c2ccccc2)c(S(=O)(=O)N2CCCCC2)cc1OC,150,150,150,150,150,150,150,150,150,150,MBC (Enterobacter cloacae): 100 µg/mL; MIC (Enterobacter cloacae): 100 µg/mL; MBC (Escherichia coli): 150 µg/mL; MIC (Escherichia coli): 100 µg/mL; MBC (Bacillus cereus): 150 µg/mL; MIC (Bacillus cereus): 150 µg/mL; logP [2]: 2.63
